# High-throughput results: PubChem BioAssay, several laboratories
# Hits are enriched below; roughly 10% of the tested compounds scored in any of these assays.
# Lmaj promast – Leishmania major promastigote growth inhibition | Leishmania major promastigotes, resazurin fluorescence viability | inhibition, % at 10 µM | 9% of 200,000 active | AID 1063; in the data active = inhibition above about 50%;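 note: promastigotes grown with compound for 44 hours at 28 °C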
# PMI act hi M6P – increases human PMI activity with near-saturating mannose 6-phosphate. P34949. coupled PMI enzyme assay, resazurin fluorescence, 20 min; active compounds read high; 1 = untreated enzyme, 0 = substrate-free blank. activation factor at 20 µM. 0.34% of 190,000 active;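 active = activation factor of 2 or more at 20 µM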
# Target sequence (P34949 whole entry, looked up): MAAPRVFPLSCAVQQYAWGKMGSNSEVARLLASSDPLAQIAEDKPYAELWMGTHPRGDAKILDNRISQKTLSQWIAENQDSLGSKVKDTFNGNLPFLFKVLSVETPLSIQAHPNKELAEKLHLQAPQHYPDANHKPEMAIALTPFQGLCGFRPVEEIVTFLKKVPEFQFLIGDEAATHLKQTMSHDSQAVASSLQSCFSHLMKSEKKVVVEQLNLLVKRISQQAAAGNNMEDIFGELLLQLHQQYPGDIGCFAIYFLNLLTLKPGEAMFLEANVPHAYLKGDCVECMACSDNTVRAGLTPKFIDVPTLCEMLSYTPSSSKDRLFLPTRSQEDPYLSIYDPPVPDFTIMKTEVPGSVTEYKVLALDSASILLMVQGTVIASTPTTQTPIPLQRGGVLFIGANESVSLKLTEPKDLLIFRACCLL
#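 Test system: human phosphomannose isomerase with PGI, G6PDH, diaphorase coupling enzymes; amount: 15 ng/mL PMI; incubation: enzyme reaction with compound 20 min at room temperature; technique: resorufin fluorescence (Ex 544/Em 590 nm) from resazurin via diaphorase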
# Diaph act CS – counter-screen for diaphorase-based assays: diaphorase activators and chemical reducers; Diaphorase/resazurin coupled assay, resorufin fluorescence, 16 min; active compounds read high; 1 = vehicle wells, 0 = NADH-free wells; activation factor at 20 µM; 0.005% of 190,000 active; AID 1229;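 active = diaphorase activity raised at least twofold by the compound at 20 µM; inactive = activation factor below 2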
#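 Material: purified diaphorase enzyme from Clostridium kluyveri; Also added: 0.114 mM NADH and 0.1 mM resazurin, final amounts; Doses: single compound dose of 20 µM, 1% DMSO final; Times: 16 min enzyme reaction, ambient temperature; Detection: resorufin fluorescence, excitation 544 nm, emission 590 nm; Measure: increased resorufin signal from activators or reducing compounds.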
# PMI activator – phosphomannose isomerase (human) activation | P34949 | purified human PMI, coupled resazurin fluorescence, 20 min; active compounds read high; 1 = vehicle control, 0 substrate-free wells | activation factor at 20 µM | 0.005% of 190,000 active | AID 1214;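 active = activation factor of 2 or more at 20 µM, relative to plate controls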
# WT yeast gro inh – growth inhibition of WT yeast, mitochondrial fusion screen. mitochondrial fusion phenotypic screen, WT strain. inhibition, % at 10 µM. 2.1% of 190,000 active. AID 1362; in the data active = inhibition above about 58%; tested in S. cerevisiae
# * = called active by the depositor; . = not tested or not shown.
SMILES,Lmaj promast,PMI act hi M6P,Diaph act CS,PMI activator,WT yeast gro inh
O=Nc1c(O)n(Cc2ccc(Cl)cc2)c2ccccc12,-4,1,0.9,1.1,15
CCCCn1c(O)c(N=Nc2ccccn2)c2ccccc21,66*,0.9,0.8,0.8,68*
O=C(O)c1c2c(nc3ccccc13)/C(=C/c1ccc(O)cc1)CC2,-4,1,0.3,1.2,-9
COc1ccc(N2CCN(C(=O)CC(NC(N)=O)c3cccc(Oc4ccccc4)c3)CC2)cc1 (centres undefined),100*,1,0.9,0.9,3
COc1ccc(S(=O)(=O)N(C(=O)C(C)C)c2ccc3oc(=O)sc3c2)cc1,-3,0.9,0.9,0.9,14
O=C(CCN1C(=O)C2C3CCC(C3)C2C1=O)OCC(=O)c1cccc([N+](=O)[O-])c1 (centres undefined),16,1,0.9,1,-8
Cc1ccc(N2NC3(CCN(C(N)=O)CC3)NC2=O)cc1,6,2.3*,0.9,1.6,19
CCNc1nc(NCC)nc(N/N=C/c2ccc(Br)cc2)n1,50*,0.9,1,1,25
CC(=O)Oc1ccc(Cn2cnc3cc4ccccc4cc32)cc1,58*,0.9,0.9,0.9,8
Cc1cc(C)cc(NC(=S)NCCCO)c1,-4,1,0.8,1,-9
C(=N\N1CCOCC1)/c1nc(-c2ccccc2)n2ccccc12,2,0.5,0.8,0.7,-9
CC(=O)N1N=C(c2cccc(Cl)c2)OC1c1cccc([N+](=O)[O-])c1 (centres undefined),3,1,0.9,0.9,23
COc1ccc(NC(=S)NC2CCCCC2)cn1,35,1,0.8,1.1,7
O=[N+]([O-])c1ccc(N2CCCCC2)cc1NCCOc1ccccc1,69*,0.9,0.9,0.9,6
CCN(CC)c1ccc(C(=O)O)cc1,-4,1,1,1,16
C/C(=N\NC(=O)c1[nH]c2c([N+](=O)[O-])cc(C)cc2c1-c1ccccc1)c1cccnc1,18,1.1,0.9,1.1,0
CC(C)C(=O)Nc1nnc(CSCc2ccccc2F)s1,91*,1,1,1,-15
Cc1nc2ccc(S(=O)(=O)Nc3cccc(-c4nc5cccnc5s4)c3)cc2s1,-7,1,0.9,1,72*
O=C(Nc1ccc(C(=O)Oc2ccccc2)c(O)c1)c1ccco1,55*,1,1,0.9,28
CC(=O)Nc1cc(C)c(S(C)(=O)=O)c(C)c1,-4,0.9,0.9,1,10
O=c1ccccn1Cc1c(Cl)cccc1Cl,-6,1,0.9,1,73*
O=C(N/N=C\c1cn(-c2ccccc2)nc1-c1ccccc1)c1ccc(Br)o1,48,0.8,0.8,0.8,0
Fc1ccccc1C(c1nnnn1C1CCCC1)N1CCN(Cc2ccccc2)CC1 (centres undefined),61*,1.2,0.9,1.2,-4
COc1cccc(Cn2cnc3c(NS(=O)(=O)c4ccc(Cl)cc4)c(C)c(C)cc32)c1,50*,0.8,1,0.9,-4
COc1ccccc1NC(=S)N(Cc1ccc(C)cc1)Cc1ccccn1,91*,0.9,0.9,0.9,-7
SMILES,Lmaj promast,PMI act hi M6P,Diaph act CS,PMI activator,WT yeast gro inh
Cc1onc(-c2c(F)cccc2Cl)c1C(=O)OCN1C(=O)c2ccccc2C1=O,-8,0.9,0.7,0.9,-5
O=C(CSc1nc2cc(Cl)ccc2s1)NC1CCCc2ccccc21 (centres undefined),2,0.9,0.8,0.9,7
CN(C)S(=O)(=O)c1cccc(NC(=O)Cn2cc(C(F)(F)F)cc(Cl)c2=O)c1,-5,0.9,0.9,1,-2
O=[N+]([O-])c1ccc2nc(-c3ccccc3)n(OCc3ccc(Cl)cc3)c2c1,20,1.2,0.7,1.2,20
COc1ccc(-c2c(S(=O)(=O)c3ccccc3)cnn2-c2ccccc2)cc1,59*,0.9,0.9,0.9,6
O=C(Nc1ccc(F)c([N+](=O)[O-])c1)c1ccc2c(c1)OCCO2,-1,0.9,0.8,0.9,9
CC(C)N(C)C1CCN(C(=O)Nc2ccc(Cl)c(Cl)c2)CC1,60*,1,0.9,1,15
COC(CNC(=O)C1CC(=O)N(CCc2ccccc2)C1)OC (centres undefined),-5,0.9,0.8,0.9,.
C/C(=N\NC(=O)c1ccc([N+](=O)[O-])c(C)c1)c1ccccc1Cl,14,0.9,0.8,0.9,6
OC(COCc1cccs1)CN1CCN(c2cccc(C(F)(F)F)c2)CC1 (centres undefined),84*,1,0.9,0.9,2
Fc1ccc2c(c1)/C(=N/Nc1ccccn1)CCS2,55*,1.1,0.9,1.1,68*
Cc1ccc(OCC(O)CN2CCN(c3ccccc3)CC2)cc1 (centres undefined),22,1,0.8,1,11
OC(CNC1CCCCC1)COCCOc1ccc(Br)cc1 (centres undefined),95*,1.1,1,1.1,28
COc1ccc(NC(=O)c2cccnc2Nc2ccc(OC)cc2)cc1,76*,0.8,0.8,0.8,-8
Cc1cccc(Nc2nnc(SCC(=O)NCc3cccs3)s2)c1,7,1,1,1,12
COc1cc(OC)cc(C(=O)N[C@H](C(=O)Nc2ccc3c(c2)OCO3)C(C)C)c1,10,0.9,0.9,1,-12
CCOc1ccc(N2C(=O)C3C(c4ccc(O)cc4)NC(CCSC)(C(=O)OC)C3C2=O)cc1 (centres undefined),-4,1,0.9,1,-4
COc1cc(CNCCc2c[nH]c3ccccc23)ccc1OCc1ccc(F)cc1,100*,1.1,1.2,1,86*
CN(c1cccc(NC(=O)c2ccc(C(C)(C)C)cc2)c1)S(C)(=O)=O,17,1,1,1,23
CCCC(C)C(=O)Nc1nc(C)c(-c2csc(Nc3cc(OC)ccc3OC)n2)s1 (centres undefined),84*,0.9,0.8,0.9,25
Cc1noc(C)c1S(=O)(=O)Nc1ccc(C(=O)N2CCN(c3cccc(Cl)c3)CC2)cc1,-5,1,0.8,0.9,15
COc1ccc(OC)c(NC(=O)CN(c2ccc(C(C)C)cc2)S(=O)(=O)c2c(C)noc2C)c1,52*,0.7,0.6,0.8,24
COc1ccc(/C=N/NC(=O)c2ccc(N)cc2)cc1Cn1cc([N+](=O)[O-])cn1,1,1,1,1,21
